Bioassay records from PubChem BioAssay.
TMEM16A act: activates or potentiates the mouse TMEM16A chloride channel | HEK293 TMEM16A/YFP-H148Q/I152L, iodide quench fluorescence; hits give low values | Q8BHY3 | B-score at 10 µM | 340,000 compounds, 0.3% hits;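 active = fluorescence-ratio B-score plate-corrected deviation score at least 3 library SD below zero, with starting fluorescence score within 5 deviations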;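 note: channel opened by trigger with iodide after compound preincubation; score built on the fluorescence ratio of max minus min over baseline; more negative score means more quench and so TMEM16A activation or potentiation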
CHT block: human CHT choline transport inhibition; CHT-expressing cells, membrane potential dye, choline response; hits give low values; B-score at 10 µM; 310,000 compounds, 0.86% hits; AID 488975;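 active = B-score over 3 SD under the library average, and starting fluorescence ratio not unusually high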;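 note: choline stimulus applied at its EC90 after an EC20 pre-addition; B-score computed on integrated fluorescence ratio after choline addition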
Target sequence (Q9GZV3 whole entry, looked up): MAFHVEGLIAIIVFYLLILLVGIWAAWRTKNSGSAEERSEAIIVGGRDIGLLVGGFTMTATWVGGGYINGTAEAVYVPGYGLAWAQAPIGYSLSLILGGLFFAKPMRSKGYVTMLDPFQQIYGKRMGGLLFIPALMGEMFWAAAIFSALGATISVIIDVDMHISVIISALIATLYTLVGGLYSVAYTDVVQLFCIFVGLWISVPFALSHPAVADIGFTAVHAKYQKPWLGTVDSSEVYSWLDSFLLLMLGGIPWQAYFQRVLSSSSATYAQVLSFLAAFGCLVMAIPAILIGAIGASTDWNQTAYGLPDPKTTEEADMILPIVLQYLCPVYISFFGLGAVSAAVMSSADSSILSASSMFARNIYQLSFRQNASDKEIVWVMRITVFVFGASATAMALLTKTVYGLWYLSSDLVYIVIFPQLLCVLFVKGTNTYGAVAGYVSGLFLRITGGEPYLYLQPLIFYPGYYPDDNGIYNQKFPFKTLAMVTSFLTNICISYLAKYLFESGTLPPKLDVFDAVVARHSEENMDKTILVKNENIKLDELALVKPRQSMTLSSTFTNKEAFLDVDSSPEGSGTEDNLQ
CHT PAM: human CHT allosteric activation; Q9GZV3; CHT-expressing cells, membrane potential dye, choline EC20; hits give high values; LV-AA mutant CHT in HEK293 cells; B-score at 10 µM; 310,000 compounds, 0.49% hits; AID 488977;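 active = initial fluorescence not abnormally high and integrated response B-score, plate-corrected, over 3 SD above library mean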
IMP-1 inhibitor: inhibitors of Pseudomonas aeruginosa IMP-1 metallo-beta-lactamase; purified IMP-1, nitrocefin hydrolysis, epi-absorbance fluorescence; inhibition, % at 5.6 µM; 290,000 compounds, 0.45% hits;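 active = inhibition above the mean plus 3 SD of all compounds in the same screening run, cut at about 4.5% in these data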;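 note: 0% = IMP-1 with DMSO and 100% = DMSO wells lacking enzyme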
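system = purified recombinant IMP-1 beta-lactamase | amount = 0.2 nM IMP-1, as dispensed | medium = HEPES buffer pH 7.1 with ZnSO4 and Brij 35 | times = 25 °C, 15 min preincubation, 25 min reaction | detection = plate fluorescence quenching by hydrolysis product, ex 480/em 530 nm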
VIM-2 inh: inhibitors of Pseudomonas aeruginosa VIM-2 metallo-beta-lactamase. 290,000 compounds, 0.89% hits. purified VIM-2, nitrocefin hydrolysis, epi-absorbance fluorescence. inhibition, % at 5.6 µM;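 active = inhibition above the mean of all tested compounds plus 3 SD, cutoff set per screening run, cut at about 7.5% in these data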;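 note: red hydrolysis product quenches plate fluorescence so inhibitors raise well fluorescence; 0% = enzyme with DMSO and 100% = DMSO without enzyme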
TMEM16A inh: blocks the mouse calcium-activated chloride channel TMEM16A. HEK293 TMEM16A/YFP iodide influx fluorescence, ionomycin. normalized B-score (activity score, 25-100; higher = stronger inhibition) at 10 µM. 310,000 compounds, 1.2% hits. AID 588511;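 active = ratio plate-corrected score three or more library SD toward inhibition, starting fluorescence score within five deviations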;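 note: score derived from kinetic fluorescence span divided by baseline fluorescence per well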
TMEM16A reconf: re-confirmation of mouse TMEM16A chloride channel inhibitors; shares compounds with TMEM16A inh; HEK293 TMEM16A/YFP-H148Q, iodide quench fluorescence; ionomycin added to raise cell calcium; inhibition, % at 10 µM; 2,300 compounds, 39% hits; AID 652189;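 active = mean duplicate percent inhibition, scaled so buffer wells are 0 and the reference blocker 100, over three buffer SD above buffer mean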
TMEM16A Ca cntr: calcium mobilization counter-screen hit for TMEM16A inhibitor series; shares compounds with TMEM16A inh; TMEM16A/YFP HEK293, Fluo4 calcium mobilization; calcium response (% of ionomycin), % at 10 µM; 2,300 compounds, 2% hits; AID 652231;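 active = duplicate-averaged calcium signal over 20% of the ionomycin maximum, relative to buffer baseline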;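 note: each well's signal is peak minus trough fluorescence divided by its pre-addition baseline; 0% = buffer wells and 100% = ionomycin wells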
YFP-HEK293 quench: counter-screen for TMEM16A inhibitors: effect in parental YFP-HEK293 cells; shares compounds with TMEM16A inh; iodide YFP quench, ionomycin; YFP ratio F(max-min)/F0 at 10 µM; 2,300 tested, under 10 active; AID 652233;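 active = yellow fluorescent protein signal ratio exceeding the buffer control mean by over 5 SD of those controls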;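 note: ratio is mean of duplicate wells from kinetic YFP trace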
ClC-1 rat inh: selectivity of TMEM16A inhibitors: inhibition of rat ClC-1 chloride channel; shares compounds with TMEM16A inh; CHO ClC-1-YFP, iodide influx fluorescence quench; iodide control reads 0, buffer control 100; ratio percent, % at 10 µM; 2,300 tested, under 10 active;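 active = duplicate-mean ratio percent above the mean of iodide-only control wells, which defines zero, plus 5 of their SD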;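 note: higher percent means stronger block of ClC-1 iodide influx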
Starred values were filed as active, the others as inactive; i = inactive; / = not tested or not shown; ! = not active in a repeat. An excerpt weighted towards active compounds, which were near 3.4% of everything screened.

SMILES | TMEM16A act | CHT block | CHT PAM | IMP-1 inhibitor | VIM-2 inh | TMEM16A inh | TMEM16A reconf | TMEM16A Ca cntr | YFP-HEK293 quench | ClC-1 rat inh
CSCCC(NC(=O)c1ccco1)C(=O)Nc1ccc(C)c(S(=O)(=O)N2CCOCC2)c1 (configuration not stated) | i | i | i | / | / | i | / | / | / | /
Cc1c(OC(C)C(=O)NCC2CCC(C(=O)O)CC2)ccc2c3c(c(=O)oc12)CCCC3 (configuration not stated) | i | i | i | -4 | -2 | i | / | / | / | /
CC(=O)N/C(=C\c1ccccc1)C(=O)OC(C)C(=O)NCc1ccccc1 (configuration not stated) | i | i | i | / | / | i | / | / | / | /
O=C(COCc1nc2ccccc2c(=O)[nH]1)NC1CCCC1 | i | i | i | -1 | -2 | 100* | i | i | -1.1 | -8
COc1ccc(C(=O)NNC(=O)c2ccc(C(C)(C)C)cc2)cc1 | i | i | i | -2 | -4 | i | / | / | / | /
O=C1C2C3C=CC(C3)C2C(=O)N1c1ccncc1 (configuration not stated) | i | i | i | -2 | 0 | i | / | / | / | /
O=C(Nc1ccc(Cl)cc1)c1cccs1 | i | i | i | -5 | -4 | 25* | i | i | -1.1 | -15
CCNc1c([N+](=O)[O-])ncn1C | i | i | i | 1 | 0 | i | / | / | / | /
CCN(C(=O)COC(=O)C(C)(C)Oc1ccc(Cl)cc1)c1c(N)n(Cc2ccccc2)c(=O)[nH]c1=O | i | / | / | / | / | / | / | / | / | /
CCOC(=O)c1c(-c2cccc([N+](=O)[O-])c2)csc1N | i | i | i | -1 | -3 | i | / | / | / | /
COc1cccc(C(=O)NC(C)c2ccc(-c3ccccc3)cc2)c1OC (configuration not stated) | i | i | i | -3 | -1 | 25* | 24%* | i | -1.1 | -10
CN1CCN(/N=C/c2ccc(N(c3ccccc3)c3ccccc3)cc2)CC1 | i | i | i | -4 | -2 | 100* | 32%* | i | -0.93 | -3
CCOC(=O)c1ccc(N2CCOCC2)c(NS(=O)(=O)c2ccc(F)cc2)c1 | i | i | i | -4 | -3 | i | / | / | / | /
O=C(O)CC1CCC1CC(=O)O (configuration not stated) | i | / | / | / | / | / | / | / | / | /
CC1CN(C(=O)CCC(=O)N2CCCCC2)c2cc(Cl)ccc2O1 (configuration not stated) | i | i | i | -2 | -2 | i | / | / | / | /
CN(Cc1nccn1C)C(=O)C1CCC(=O)N(CCc2ccc(Cl)cc2)C1 (configuration not stated) | i | i | i | -4 | -1 | i | / | / | / | /
O=C(CCC1COc2ccccc2O1)NCc1ccccc1 (configuration not stated) | i | i | i | -2 | 0 | 100* | i | i | -1.1 | -16
Cc1ccc(C)c(NC(=O)CSc2sc3c(O)cc(=O)[nH]c3c2C#N)c1 | i | i | i | 4 | -1 | i | i | i | -1 | -16
CC1(NC(=O)CCc2nc3sc4c(c3c(=O)[nH]2)CCCC4)CCS(=O)(=O)C1 (configuration not stated) | i | i | i | / | / | i | / | / | / | /
CCN(CC)c1nc(OCCNC(=O)Nc2ccccc2)nc(N(CC)CC)n1 | i | i | i | -2 | -2 | 100* | 20%* | i | -1 | -11
N#Cc1ccc(-c2csc(NC3=NCCCCC3)n2)cc1 | i | / | / | -2 | 3 | / | / | / | / | /
COc1cccc(-c2nn3c(-c4cc(C)[nH]n4)nnc3s2)c1 | i | i | i | 0 | 4 | i | / | / | / | /
Cc1ccc(Cn2ccc(-c3cnc(-c4ccccc4)s3)n2)cc1 | i | i | i | 2 | -2 | 100* | 20%* | i | -1 | -6
COCCNC(=O)C(=O)NCC1OCCN1S(=O)(=O)c1cc(F)ccc1F (configuration not stated) | i | i | i | -1 | -4 | i | / | / | / | /
Cc1c(O)cccc1C(=O)N[C@@H](CSc1ccccc1)[C@H](O)CN1C[C@H]2CCCC[C@H]2C[C@H]1C(=O)NC(C)(C)C | i | i | i | -5 | -5 | 100*! | 41%* | i | -1 | -2
SMILES | TMEM16A act | CHT block | CHT PAM | IMP-1 inhibitor | VIM-2 inh | TMEM16A inh | TMEM16A reconf | TMEM16A Ca cntr | YFP-HEK293 quench | ClC-1 rat inh
Cc1csc(NC(=O)CCCSc2nc3ccccc3s2)n1 | i | i | i | -2 | -3 | 100* | i | 32%* | -0.99 | -11
COc1ccc(N2CCc3c(C)nc4c(OC)cc(OC)cc4c32)c(OC)c1 | i | i | i | -4 | -3 | i | / | / | / | /
O=C(Nc1ccc(NC(=O)c2cccs2)cc1)c1cccs1 | i | i | i | -4 | -2 | i | / | / | / | /
Cc1cccc(C(=O)OCC(=O)Nc2ccc(N3CCCCC3)cc2)c1O | i | i | i | -3 | -1 | i | i | i | -1.2 | -16
Cc1ccc(C(=O)OC(C)CN2C(C)CCCC2C)cc1 (configuration not stated) | i | i | i | -5 | -2 | i | / | / | / | /
CCC(=O)Oc1ccc(C/C(=N\O)c2ccc(O)cc2O)o1 | i | i | i | -3 | -1 | 25* | 24%* | i | -0.93 | -20
CC(C)c1ccc(NC(=O)CSc2nc3ccsc3c(=O)n2CCC(=O)O)cc1 | i | i | i | -6 | -2 | i | / | / | / | /
COc1ccc(Br)cc1CSC(=N)N | i | i | i | -2 | -3 | i | / | / | / | /
COc1ccc(CN2CCc3c([nH]c4ccccc34)C2)cc1Br | i | i | i | 2 | 0 | 100* | i | i | -1 | -4
CCOC(=O)c1nc(C)nc(Sc2n[nH]c(-c3cc(C(F)(F)F)cc(C(F)(F)F)c3)n2)c1C | i | i | i | -3 | -3 | 25* | 30%* | i | -0.99 | -22
CCOC(=O)c1c(NC(=O)COC(=O)C2CC2C)sc(C)c1C (configuration not stated) | i | i | i | 0 | -2 | 25* | i | i | -1.1 | -5
